Publication PMC2413043 (The Journal of Experimental Medicine, 2008)
“Also recorded” adds a separate entry of the source.

Legend:
COX-2 and CXCL2 = assay: Liver COX-2 and CXCL2 expression by RT-PCR; assay type: in vivo, mouse; conditions: 4 h after LPS, n = 2
Outline: (§1)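 Mice were dosed with TSA each day from day −2 and challenged with LPS on day 0. Liver RNA was harvested 4 h after LPS. RT-PCR was run for TNF-α and IL-1β, or for COX-2 and CXCL2, with two mice per group.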

NOS2 [1] = assay: NOS2 protein levels by immunoblot in RAW cells; assay type: cell-based, mouse; conditions: RAW cells
Outline: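 RAW 264.7 cells were handled in two ways. For agonist response, cells were exposed to the TLR agonists PGN, poly(I:C), LPS or E. coli for 16 h, with or without TSA. For TSA dose-response, cells were pretreated with increasing TSA for 1 h, then given LPS 100 ng/ml for 6 h, with ERα as the blot control. In both, lysates were immunoblotted for NOS2.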

NOS2 [2] = assay: Liver NOS2 protein by immunoblot; assay type: in vivo, mouse; conditions: TSA pretreatment 4 h, LPS 16 h
Outline: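 Mice were pretreated with increasing amounts of TSA for 4 h, then given LPS for 16 h. Liver was harvested and its lysate immunoblotted for NOS2, with MEK1 as the loading control.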

MKP-1 KO mice = assay: LPS-induced mortality in MKP-1 KO mice; assay type: in vivo, mouse; conditions: LPS 20 mg/kg; n = 5; P = 0.17 LPS vs. LPS with TSA
IL-1β [3] = assay: IL-1β in media of primary macrophages by ELISA; assay type: cell-based, mouse; conditions: TSA and LPS, 4 h, n = 2 ± SD
Outline: (§2)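 Primary peritoneal macrophages collected by PBS lavage from resting WT or MKP-1−/− mice, not thioglycolate-elicited; the mice were on a C57BL/6J background. Cells stimulated with TSA, LPS or both. After 4 h, TNF-α and IL-1β in the media were measured by ELISA; n = 2, mean ± SD.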

MKP-1-ERα and p38 = assay: MKP-1-ERα/p38 interaction by co-immunoprecipitation in HeLa cells; assay type: cell-based; conditions: 4-HT, LPS and TSA 1 h
IL-1β [4] = assay: Serum IL-1β by ELISA in LPS-treated mice; assay type: in vivo, mouse; conditions: TSA daily from day −2, LPS day 0, serum 2 h after LPS, n = 2 ± SD
TNF-α [5] = assay: TNF-α in media of primary macrophages by ELISA; assay type: cell-based, mouse; conditions: TSA and LPS, 4 h, n = 2 ± SD
Outline: as §2

WT mice = assay: LPS-induced mortality in WT mice; assay type: in vivo, mouse; conditions: Fig. S4 B
TNF-α [6] = assay: Serum TNF-α by ELISA in LPS-treated mice; assay type: in vivo, mouse; conditions: TSA daily from day −2, LPS day 0, serum 2 h after LPS, n = 2 ± SD
p38 [7] = assay: Phospho-p38 in MEFs from MKP-1 heterozygous or KO mice; assay type: cell-based, mouse; conditions: LPS and TSA 30 min
Outline: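 Embryonic fibroblasts from MKP-1+/− or MKP-1−/− mice, grown in DME with 10% FBS, were treated with LPS and TSA for 30 min. Lysates were immunoblotted for phospho-p38 and total p38.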

TNF-α, IL-6, and IL-1β = assay: Inflammatory cytokine RNA levels by Northern blotting in RAW cells; assay type: cell-based, mouse; conditions: RAW cells treated with LPS and TSA 4 h
Outline: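 RAW 264.7 cells (DME, 10% FBS) treated with LPS and TSA for 4 h. Total RNA was isolated with TRIZOL and analysed by Northern blotting with probes for TNF-α, IL-1β and IL-6, with GAPDH as loading control.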

NOS2 [8] = assay: NOS2 expression in RAW cells with MKP-1 siRNA or control siRNA; assay type: cell-based, mouse; conditions: LPS and TSA
Outline: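 RAW 264.7 cells were stably transfected with vectors encoding siRNA hairpins against MKP-1 nucleotides 67–85 or 743–761, or with a control hairpin. Knockdown in the isolated clones was confirmed by MKP-1 immunoblot. Clones were treated with LPS and TSA, and lysates were immunoblotted for NOS2 and MAPK family members.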

MKP-1 = MKP-1 acetylation in mouse liver by immunoprecipitation; assay type: in vivo; conditions: TSA pretreatment 4 h, LPS 16 h; IP MKP-1, blot Ac-Lys
Outline: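 Mice pretreated with TSA for 4 h, then given LPS for 16 h. Liver lysates were immunoprecipitated with anti-MKP-1 and immunoblotted with anti-acetyl-lysine or anti-MKP-1.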

p38 [9] = assay: Phospho-p38 in primary peritoneal macrophages; assay type: cell-based, mouse; conditions: LPS, TSA or both
Outline: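 Resident (non-thioglycolate-elicited) peritoneal macrophages were collected by PBS lavage from WT and MKP-1−/− mice. Cells were stimulated with LPS, TSA or both, and lysates were immunoblotted for total and phospho-p38.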

phospho-ERK1 = assay type: cell-based; conditions: MKP-1 immunoprecipitated from RAW cells treated with LPS and TSA 4 h
Outline: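 RAW 264.7 cells grown in DME with 10% FBS were treated with LPS plus TSA, or with control, for 4 h. Endogenous MKP-1 was immunoprecipitated from the lysates and incubated with recombinant phospho-p38 or phospho-ERK1. Remaining phosphorylation was detected by immunoblotting with phospho-p38 or phospho-ERK antibodies. The amount of phospho-substrate added was shown as an input lane.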

TNF-α and IL-1β = assay: Liver TNF-α and IL-1β mRNA by RT-PCR; assay type: in vivo, mouse; conditions: liver 4 h after LPS, two representative mice
Outline: as §1

NF-κB pathway = assay: LPS activation of the NF-κB pathway; assay type: cell-based; conditions: Fig. S2
p38 [10] = assay: Phospho-p38 in RAW cells with MKP-1 siRNA or control siRNA; assay type: cell-based, mouse
Outline: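 RAW cells stably transfected with vectors encoding hairpin siRNA against MKP-1 nucleotides 67–85 or 743–761, or a control sequence, with separate clones isolated. Knockdown was confirmed by MKP-1 immunoblot. Clones were treated with LPS and TSA, and lysates were immunoblotted for NOS2 and MAPK family members, including phospho-p38.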

MKP-1-ERα and ERK1 = assay: MKP-1-ERα/ERK1 interaction by co-immunoprecipitation in HeLa cells; assay type: cell-based; conditions: His6-ERK1, LPS and TSA 1 h
Outline: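 HeLa cells in DME with 10% FBS were co-transfected by Lipofectamine 2000 with MKP-1(WT)-ERα or MKP-1(K57R)-ERα plus His6-ERK1. Fusion expression was induced with 200 nM 4-hydroxytamoxifen, then cells were treated with LPS and TSA for 1 h. Lysates were immunoprecipitated and immunoblotted with anti-ERα (MKP-1 tag) and anti-His6 (ERK1 tag).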

CC(/C=C/C(=O)NO)=C\[C@@H](C)C(=O)c1ccc(N(C)C)cc1 [TSA, trichostatin A]
COX-2 expression in liver (COX-2 and CXCL2): slightly increases | CXCL2 expression in liver (COX-2 and CXCL2): slightly increases | NOS2 expression activated by TLR agonists (LPS, E. coli, PGN, dsRNA) (NOS2 [1]; TLR agonist 16 h, effect of TSA): inhibits expression of NOS2 activated by each of these four TLR activators | NOS2 steady-state protein levels (NOS2 [1]; TSA pretreatment 1 h, LPS 6 h): decreases NOS2 steady-state protein levels | NOS2 steady-state protein levels in liver (NOS2 [2]): decreases NOS2 steady-state protein levels in liver | mortality after LPS, effect of TSA, MKP-1 KO mice (MKP-1 KO mice): minimal and insignificant effect on mortality; also recorded: small protective effect on MKP-1^−/− mouse mortality | decrease of IL-1β, MKP-1 KO macrophages (IL-1β [3]): 34% | decrease of IL-1β, WT macrophages (IL-1β [3]): 85% | interaction between mutant MKP-1(K57R) and p38 (MKP-1-ERα and p38; MKP-1(K57R)-ERα): not able to affect the interaction between mutant MKP-1(K57R) and p38 | interaction between MKP-1(WT) and p38 (MKP-1-ERα and p38; MKP-1(WT)-ERα): increases the interaction between MKP-1(WT) and p38 | decrease of serum IL-1β, MKP-1−/− mice (IL-1β [4]): 21% | suppression of TNF-α, MKP-1−/− macrophages (TNF-α [5]): 27% | suppression of TNF-α, WT macrophages (TNF-α [5]): 87% | mortality after LPS, dose response to TSA (WT mice): decreases mortality after LPS in a dose-responsive manner | decrease of serum TNF-α, MKP-1−/− mice (TNF-α [6]): 22% | phospho-p38 levels, heterozygous vs MKP-1 KO MEFs (p38 [7]): decreases phospho-p38 levels in heterozygous cells, but not in MKP-1 KO cells | expression of IL-1β (TNF-α, IL-6, and IL-1β): inhibits | expression of IL-6 (TNF-α, IL-6, and IL-1β): inhibits | expression of TNF-α (TNF-α, IL-6, and IL-1β): inhibits | LPS-induced NOS2 expression, control vs MKP-1 siRNA cells (NOS2 [8]): decreases LPS-induced NOS2 expression in control cells, but not in cells with decreased MKP-1 | acetylation of MKP-1 in liver (MKP-1): increases acetylation of MKP-1 in vivo | phospho-p38, WT vs MKP-1−/− primary macrophages (p38 [9]): only suppresses phospho-p38 in macrophages from WT mice, not in macrophages from MKP-1^−/− mice | removal of phosphate from recombinant phospho-ERK1 by MKP-1 (phospho-ERK1): removes more phosphate from recombinant phospho-ERK1 than MKP-1 from control cells | LPS-induced IL-1β mRNA in liver (TNF-α and IL-1β): decreases | LPS-induced TNF-α mRNA in liver (TNF-α and IL-1β): decreases | LPS activation of the NF-κB pathway (NF-κB pathway): does not affect LPS activation of the NF-κB pathway | LPS-triggered IκBα degradation (NF-κB pathway): slightly increases | LPS-triggered p65 nuclear translocation (NF-κB pathway): slightly increases | NF-κB transactivation of the NOS2 promoter (NF-κB pathway): slightly increases | κB-binding activity (NF-κB pathway): slightly increases | LPS-induced phospho-p38, control siRNA cells (p38 [10]; RAW cells expressing control hairpin RNA, LPS and TSA): limits this increase | effect of TSA on phospho-p38, MKP-1 siRNA cells (p38 [10]; RAW cells with siRNA of MKP-1, LPS and TSA): siRNA of MKP-1 blocks the effect of TSA | interaction of ERK1 and MKP-1 (WT vs mutant K57R) (MKP-1-ERα and ERK1): increases the interaction of ERK1 and WT, but not mutant, MKP-1 in cells
